Data published in article PMC7498158 (Journal of Medicinal Chemistry, 2020).

Test system: PLAAT2–5
Assay: gel-based competitive ABPP, statements for all tested PLAAT members
Type: biochemical, human
Conditions: 10 μM inhibitor, 30 min; active = residual protein labeling ≤50%
How it was run: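 Human PLAAT cDNA (C-terminal FLAG, pcDNA3.1) was PEI-transfected into HEK293T; cytosol came from a 100,000g spin. Cytosol was preincubated with test compound (30 min, rt), then MB064 (20 min, rt). Conditions: PLAAT2 0.25 μg/μL, 250 nM; PLAAT3 0.5 μg/μL, 250 nM; PLAAT4/5 1 μg/μL, 500 nM. In-gel fluorescence was normalized to Coomassie, in triplicate. Single-concentration screen or IC50 from dose–response curves.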

Row | Compound | activity on PLAAT2–5 (in words)
1 | O=C(NCCc1ccccc1)C(O)CCc1ccc(Cl)cc1 (stereo not drawn) [Compound 23, 4-(4-Chlorophenyl)-2-hydroxy-N-phenethylbutanamide] | no activity
2 | O=C(NCc1ccccc1)C(F)(F)C(O)CCc1ccccc1 (stereo not drawn) [Compound 3] | inactive
3 | CN(CCc1ccccc1)C(=O)C(=O)CCc1ccc(Cl)cc1 [Compound 12] | complete loss of activity
4 | CN(C)C(=O)C(=O)CCc1ccc(Cl)cc1 [Compound 14] | did not show any activity
5 | CCN(CCc1ccccc1)C(=O)C(=O)CCc1ccc(Cl)cc1 [Compound 22] | did not show any activity
6 | O=C(CCc1ccc(Cl)cc1)C(=O)N1CCCCC1 [Compound 13] | did not show any activity
7 | O=C(CCc1ccc(Cl)cc1)C(=O)N1CCOCC1 [Compound 15] | did not show any activity
8 | COCCN(CCOC)C(=O)C(=O)CCc1ccc(Cl)cc1 [Compound 17] | did not show any activity
9 | CN1CCN(C(=O)C(=O)CCc2ccc(Cl)cc2)CC1 [Compound 16] | did not show any activity
10 | CCOC(=O)C(F)(F)C(O)CCc1ccccc1 (stereo not drawn) [Compound 4] | inactive

Same assay, conditions: focused library screen

Row | Compound | hit potency for all tested PLAAT members (in words)
11 | O=C(CCc1ccc(Cl)cc1)C(=O)NCCCCc1ccccc1 [Compound 2] | submicromolar
12 | O=C(CCc1ccc(Cl)cc1)C(=O)NCCc1ccccc1 [Compound 1, 4-(4-Chlorophenyl)-2-oxo-N-phenethylbutanamide] | submicromolar
